# The sample as a whole holds a higher share of hits than the screen did.
# AP ELISA ortho = alternative complement pathway inhibitors, primary screen, biochemical, ELISA, human serum, orthogonally pooled compounds; LPS-coated ELISA, C3 deposition; tested in compound mixtures; inhibition, % at 5 µM; actives 0.08% (n = 62,000); AID 1235, 2008;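 active = inhibition above 30% in each of the two pooled mixtures holding the compound, so the lower value exceeds 30%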
#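 Test system: human serum complement alternative pathway, C3 deposition onto LPS / Medium: Mg2+-EGTA GVB++ buffer containing human serum at 1:15 dilution / Probe or stimulus: Plate-bound LPS / Times: 1 h at 37 °C / Signal: ELISA with HRP anti-human C3 antibody, TMB substrate, absorbance 450 nm / Measure: percent inhibition / Repeats: two pool placements per compound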
# Calb biofilm kill = clotrimazole potentiators killing Candida biofilms, primary screen, with clotrimazole, Alamar Blue; C. albicans biofilm + clotrimazole; inhibition, % at 6 µM; actives 0.14% (n = 85,000); AID 834, 2007;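 active = inhibition above 20%; inactive = inhibition below 20%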;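 also: preformed 24 hr biofilms exposed to compound for 48 hr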
# MMP-13 inhibitor = human MMP13 inhibitors, primary screen, biochemical, FRET peptide cleavage | MMP-13 fTHP FRET cleavage, Mca fluorescence | inhibition, % at 4 µM | actives 0.07% (n = 65,000) | AID 570, 2006;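 active = inhibition above the mean of compound-free control plate wells plus 3 SD, cut at about 14% in these data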
# D1 allo mod = D1 CRE-luciferase signal change, two-sided – cell-based, HEK293 D1, dopamine EC30, D1 allosteric modulator project, primary screen; dopamine EC30 potentiation; actives deviate in either direction; D(1A) dopamine receptor (Homo sapiens), P21728; actives 5.9% (n = 58,000); B-score at 10 µM;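 active = luminescence count or its row- and column-corrected plate score outside the 99.7% band of the plate's sample wells, on either side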
# DAT uptake mod = changed hDAT dopamine uptake under cocaine IC80, either direction, primary screen, cocaine antagonist project, cell-based, LLC-PK1 hDAT, [14C]-dopamine uptake, MLSMR; Sodium-dependent dopamine transporter (Homo sapiens), Q01959; LLC-PK1 hDAT cells, [14C]-dopamine uptake with cocaine IC80; actives deviate in either direction; B-score at 10 µM; actives 1.3% (n = 110,000); AID 449768, 2010;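 active = Z score or B-score, a plate-position-corrected score, falls beyond the plate's 99.7% confidence bounds, in either direction; inactive = both scores lie inside the 99.7% bounds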
# Target sequence (Q01959 whole entry, looked up): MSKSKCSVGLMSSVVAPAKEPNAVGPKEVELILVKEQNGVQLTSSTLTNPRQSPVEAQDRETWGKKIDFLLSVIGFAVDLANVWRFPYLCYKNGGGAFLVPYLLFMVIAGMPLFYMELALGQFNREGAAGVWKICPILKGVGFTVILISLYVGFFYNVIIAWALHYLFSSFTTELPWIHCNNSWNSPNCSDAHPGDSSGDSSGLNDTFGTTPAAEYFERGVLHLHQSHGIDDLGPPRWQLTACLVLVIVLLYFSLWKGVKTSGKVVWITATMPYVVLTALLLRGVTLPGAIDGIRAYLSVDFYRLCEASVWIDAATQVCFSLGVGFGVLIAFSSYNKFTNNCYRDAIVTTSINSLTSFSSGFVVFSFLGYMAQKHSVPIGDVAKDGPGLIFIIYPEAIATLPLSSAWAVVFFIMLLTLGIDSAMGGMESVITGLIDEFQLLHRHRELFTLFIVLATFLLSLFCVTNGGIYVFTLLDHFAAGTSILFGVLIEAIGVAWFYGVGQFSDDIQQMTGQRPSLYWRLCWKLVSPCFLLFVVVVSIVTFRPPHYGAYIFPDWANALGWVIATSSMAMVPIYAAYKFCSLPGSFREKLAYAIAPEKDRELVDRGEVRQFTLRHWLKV
# D1 PAM confirm = D1 receptor positive allosteric modulators, retest, confirmation, cell-based, HEK293 D1, CRE-luciferase, duplicate | shares compounds with D1 allo mod | dopamine EC30 potentiation; stronger effect = higher value | luminescence at 10 µM | actives 88% (n = 2,200);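 active = luminescence in either of two replicates above the same-plate mean plus 3 SD of the low-dose dopamine control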
# D1 no dopamine = D1 receptor agonism without dopamine, confirmation, mechanism study for D1 allosteric modulator project, cell-based, HEK293 D1, CRE-luciferase, secondary assay 1. shares compounds with D1 allo mod. luminescence, no dopamine; stronger effect = higher value. luminescence at 10 µM. actives 0.8% (n = 1,900); in the data active = luminescence above about 3900
# Isoprot counter = alters isoproterenol CRE-luciferase response in HEK293 cells | shares compounds with D1 allo mod | HEK293 D1 CRE-luciferase, isoproterenol EC30 counter-screen; stronger effect = higher value | luminescence at 10 µM | actives 63% (n = 2,200) | AID 647;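 active = luminescence in either replicate above plate mean of wells with a partly effective reference agonist dose plus 3 SD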;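 also: isoproterenol raises cAMP through native beta-adrenoceptor Gs so signal bypasses D1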
# A number is an active result; i = inactive; nt = no result shown.
SMILES,AP ELISA ortho,Calb biofilm kill,MMP-13 inhibitor,D1 allo mod,DAT uptake mod,D1 PAM confirm,D1 no dopamine,Isoprot counter
CC(C)C(=O)Nc1cccc(-c2nc3ccccc3o2)c1,i,i,i,i,i,nt,nt,nt
COc1ccc(-c2noc(CSc3nc4ccccc4c(=O)n3-c3ccc(C)cc3)n2)cc1,nt,nt,nt,nt,i,nt,nt,nt
Cc1cc(O)c(C=Nc2cccc(Cl)c2)c(=O)o1,i,i,i,3.8,i,8536,i,i
Cn1c(=O)[nH]c(=O)c2c1nc(Br)n2CCOc1ccccc1,i,i,i,i,nt,nt,nt,nt
CN1CCc2c(sc3c2c(=O)n(-c2cccc(Cl)c2)c2nncn32)C1,i,i,i,i,i,nt,nt,nt
CN(C)c1ccc(C=Nc2ccccc2)cc1,nt,i,nt,nt,i,nt,nt,nt
O=C(Cc1ccccc1)Nc1nonc1NC(=O)c1ccccc1,i,i,i,4.08,i,8752,i,2948
CC1CCN(c2nnc(N)s2)CC1,i,i,i,2.8,i,i,i,i
Cc1ccc(NC(=S)NCc2cccs2)c(C)c1,nt,i,nt,nt,i,nt,nt,nt
CC1=C(CC[C@@H](C)CO)OC2CC3C4CCC5CC(O)CCC5(C)C4CC(=O)C3(C)C12 (stereo partly specified),nt,nt,nt,nt,i,nt,nt,nt
CCN(CC)C(=O)c1[nH]cnc1C(=O)N[C@@H](CC(C)C)C(=O)OCc1ccccc1,nt,nt,nt,nt,i,nt,nt,nt
CCN1CCN(C(=O)c2nn(-c3ccc(C)cc3)c(=O)c3c2c2ccccc2n3C)CC1,i,i,i,4.8,i,i,nt,i
CCOC(=O)N1CCC(NC(=O)Cn2nc(Cc3ccncc3)c3ccccc3c2=O)CC1,i,i,i,4.3,i,i,i,i
NC(=O)c1cc(-c2ccccc2)nc(N2CCCCCC2)n1,i,i,i,2.7,i,6540,i,i
CCN(CC(=O)NC1CCCCCC1)S(=O)(=O)c1ccccc1,i,i,i,6.7,i,i,i,i
Cc1cccc(-n2c(=O)[nH]c3c(C(N)=O)nc(C(C)C)nc32)c1,nt,i,i,5.5,i,10016,i,i
N#CCn1c(C2CCCCC2)nc2ccccc2c1=O,i,i,i,8.42,i,16652,i,5152
CN1CCN(C(=O)C2=C[C@H](c3csc4ccccc34)C[C@H](OCCCCO)O2)CC1,nt,nt,nt,nt,i,nt,nt,nt
Cn1c(=O)n(CC(=O)O)c(=O)c2c1nc1n2CCS1,i,i,i,5.7,i,i,i,i
O=c1c2ccccc2ncn1Cc1nc2ccccc2s1,i,nt,i,i,i,nt,nt,nt
Cc1ccc(NC2c3ncccc3C(=O)N2C2CCCCC2)cc1 (stereo unspecified),i,i,i,11,i,13584,nt,3228
CSc1nnc(-c2cccs2)n1-c1ccccc1,i,nt,i,3.72,i,17328,i,3412
CC(C)OC(=O)C(C#N)c1nc2ccccc2nc1N1CCCC1 (stereo unspecified),nt,i,i,10,i,20752,i,3776
Cc1cc(OCC(=O)N2CCc3ccccc3C2)c2c(-c3ccccc3)cc(=O)oc2c1,nt,i,nt,nt,i,nt,nt,nt
Cc1ccc2c(c1)c1nc3ccccc3nc1n2CCN1CCOCC1,i,i,i,7.7,i,21896,i,5476
SMILES,AP ELISA ortho,Calb biofilm kill,MMP-13 inhibitor,D1 allo mod,DAT uptake mod,D1 PAM confirm,D1 no dopamine,Isoprot counter
Nn1c(SCC(=O)NCCC2=CCCCC2)nnc1C(F)(F)F,nt,nt,nt,nt,i,nt,nt,nt
CCCSc1nc2c(cnn2-c2ccccc2)c(=O)[nH]1,i,i,i,11,i,17784,i,3568
CN(C)c1ccc(/C(=N\O)c2ccccc2)cc1,i,i,i,3.6,i,16920,i,3688
O=C(COc1ccccc1)NCc1nnc(SCC(=O)Nc2nccs2)n1-c1ccccc1,i,i,i,3.9,i,i,i,i
COc1ccc(C(C#N)C2(C)OCCO2)cc1OC (stereo unspecified),i,i,i,10,i,10756,nt,2684
CC(=O)n1c2ccccc2c2nc(NC(C)C)sc21,i,i,i,6.4,i,8636,i,3344
COc1ccccc1NC(=O)N(Cc1ccc2c(c1)OCO2)Cc1nc2ccccc2c(=O)[nH]1,i,i,i,4.9,i,5620,i,i
CCCCCC(=O)Nc1cccc(C2=NOC3(C2)C[C@@H](C(N)=O)N(C(=O)CC(c2ccccc2)c2ccccc2)C3)c1 (stereo partly specified),nt,nt,nt,nt,i,nt,nt,nt
N#Cc1c(N2CCCCC2)nc(N)c2c(N)nc3c(c12)CC(c1ccccc1)O3 (stereo unspecified),nt,i,nt,nt,i,nt,nt,nt
CCN(CC)c1nc(N)c2c(N)nc3c(c2c1C#N)CC(c1ccccc1)O3 (stereo unspecified),i,i,i,3.6,i,6688,i,i
COc1ccc(CN(C(=O)CSc2nnc(-c3c[nH]c4ccccc34)o2)c2ccc(F)cc2)cc1OC,nt,i,nt,nt,i,nt,nt,nt
CC1(C)Cc2nc(N3CCOCC3)c(C#N)cc2CO1,i,i,i,2.8,i,9156,nt,i
Cc1ccc(S(=O)(=O)NCCNC(=O)N2CCOCC2)cc1,i,i,i,i,i,nt,nt,nt
Cn1c(Cn2nnc(-c3ccccc3)n2)nnc1SCc1ccccc1Cl,nt,i,nt,nt,i,nt,nt,nt
Cc1cccc(N2CCN(C(=O)C3CCN(S(=O)(=O)c4cccc5nsnc45)CC3)CC2C)c1 (stereo unspecified),i,i,i,i,i,nt,nt,nt
N=c1sc2ccccc2n1-c1ccccc1,i,i,i,21.4,i,9268,i,3348
CCn1c(-c2ccccc2Cl)nn(CC(=O)Nc2ccccc2C)c1=S,nt,nt,nt,nt,i,nt,nt,nt
Brc1ccc(-c2nnc3n2-c2ccccc2CC3)cc1,i,i,i,3.9,i,13056,i,3620
COc1ccc(/C=C/C(=O)Nc2sc3c(c2C(=O)NCc2cccnc2)CCCC3)cc1,nt,nt,nt,nt,i,nt,nt,nt
CCNc1nc(C)c2cc(Br)c(=O)n(CC)c2n1,i,i,i,15,i,24012,i,6200
CCn1c(SCC(=O)Nc2ccc(C(=O)OC)cc2)nnc1-c1cccs1,i,i,i,i,i,nt,nt,nt
Cc1sc2nc(SCC(=O)N(C)C)[nH]c(=O)c2c1C,i,i,i,i,i,nt,nt,nt
COC(=O)Cn1nc(-c2ccccc2)c2ccccc21,i,i,i,2.5,i,i,i,i
Nc1nc(NCc2ccccc2)nc(-c2ccccc2)n1,i,i,i,21,i,23340,nt,3652
CCCCn1c(NC(C)=O)c(C#N)c2nc3ccccc3nc21,i,i,i,3.8,i,11192,i,i
COc1cc(O)c(C(CCN2CCOCC2)c2cc(OC)c(OC)c(OC)c2)c(OC)c1 (stereo unspecified),nt,nt,nt,nt,i,nt,nt,nt
